Source: PubChem
MrgX1 allo act: allosterically activates human MrgX1 receptor signaling; Q96LB2; MrgX1-HEK293, Fluo-4 calcium flux, FDSS; stronger effect = higher value; B-score at 10 µM; hit rate 0.63% among 310,000; AID 588675;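 active = plate-corrected calcium response at least 3 library SD above typical, normal starting fluorescence, not activating the receptor alone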;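 also: compound read alongside a low EC10 to EC30 dose of BAM8-22 agonist; peak minus trough fluorescence over baseline measured at the second addition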
Target sequence (Q96LB2 whole entry, looked up): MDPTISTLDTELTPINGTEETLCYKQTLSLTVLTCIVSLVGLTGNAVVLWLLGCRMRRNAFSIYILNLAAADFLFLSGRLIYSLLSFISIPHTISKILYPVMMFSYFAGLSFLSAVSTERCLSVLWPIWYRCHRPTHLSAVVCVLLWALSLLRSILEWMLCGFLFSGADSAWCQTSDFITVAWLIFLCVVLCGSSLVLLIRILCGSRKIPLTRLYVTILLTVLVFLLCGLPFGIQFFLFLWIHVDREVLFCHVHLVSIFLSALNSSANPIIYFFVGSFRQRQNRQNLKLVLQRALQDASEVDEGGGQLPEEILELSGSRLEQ
RGS4 act: RGS4 potentiation or activation; HEK293 M3R/inducible RGS4, carbachol calcium flux Fluo4; stronger effect = lower value; hit rate 0.92% among 310,000; B-score at 10 µM;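 active = B-score of the integrated calcium signal more than 4 SD below the library mean, with starting fluorescence not abnormally high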;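 also: negative B-score means reduced calcium response which marks RGS4 activation or potentiation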
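Material: M3R-expressing HEK293 line, RGS4 induced by doxycycline | Schedule: Overnight RGS4 induction, 30 min dye load 37 °C, 20 min compound RT | Measured by: Fluo4 fluorescence kinetic imaging of calcium | Read-out: Integrated calcium ratio converted to B score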
MrgX1 antagonist: human MrgX1 receptor antagonism, primary screen; Q96LB2; AID 588676; B-score at 10 µM; MRGX1-HEK293 calcium flux, Fluo-4, BAM8-22 antagonism; stronger effect = lower value; hit rate 1.3% among 310,000;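 active = calcium-response B-score plate-corrected more than 3 library SD below zero, starting fluorescence within 5 deviations, no agonist response on first addition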;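 also: peak minus trough fluorescence over baseline after final BAM8-22 challenge near maximal dose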
MrgX1 agonist: activates human MrgX1 receptor signaling; AID 588627; hit rate 0.44% among 310,000; B-score at 10 µM; MrgX1-HEK293 cells, Fluo-4 calcium fluorescence, agonist mode; stronger effect = higher value;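 active = calcium response B-score plate-corrected fluorescence ratio at least 3 library SD, with starting fluorescence B-score inside 5 SD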
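times = overnight plating, then 30 min 37 °C plus 30 min room-temperature dye loading | assay system = stable human MrgX1 HEK293 cell line | input = fifteen thousand cells per well | signal = kinetic calcium dye fluorescence, Fluo-4 NW | dosing = compound delivered in addition one of three | read-out = B-scored fluorescence response ratio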
RGS4 inh: inhibitors of human RGS4; P49798; B-score at 10 µM; HEK293 M3R/RGS4 inducible, Fluo-4 calcium flux; stronger effect = higher value; triggered by carbachol at its EC20; AID 463165; hit rate 0.45% among 310,000;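 active = B-score, a plate-corrected calcium signal, over three deviations above library mean, with baseline fluorescence within five deviations of library mean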;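 also: RGS4 expression induced by doxycycline in cells with stable M3 receptor; B-score is computed from the integrated fluorescence ratio over baseline after carbachol; higher B-score means a larger calcium signal and so more RGS4 inhibition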
Target sequence (P49798 whole entry, looked up): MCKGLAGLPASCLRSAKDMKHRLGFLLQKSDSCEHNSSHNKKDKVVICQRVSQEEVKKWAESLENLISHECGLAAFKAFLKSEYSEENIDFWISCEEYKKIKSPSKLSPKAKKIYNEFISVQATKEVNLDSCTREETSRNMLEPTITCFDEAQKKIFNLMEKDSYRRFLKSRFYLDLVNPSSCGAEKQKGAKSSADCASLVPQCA
Of the large screens only hits and unclear results are named; the others gave an inactive call. Sampled rows, rich in hits. Any-hit rate of the full collection: about 3.5%.

NNC(=O)Nc1cccc(C(F)(F)F)c1	MrgX1 allo act 12
CC(C)C[C@H](NC(=O)c1[nH]cnc1C(=O)N[C@@H](C)c1ccccc1)C(=O)OCc1ccccc1	none
C=CCOn1c(=O)c(-c2ccc(OC)c(OC)c2)[n+]([O-])c2ccccc21	none
O=C(Nc1ccc(F)cc1)C1CCN(S(=O)(=O)c2cccc3nonc23)CC1	none
COC(=O)CCC(=O)OC1(C)C(=O)C2=CN(Cc3ccc(OC)cc3)C(c3ccc(OC)cc3)=CC2=C(Br)C1=O (stereo unspecified)	MrgX1 antagonist -4.9
Cc1nc(NC(=O)CN2CCN(c3cccc(Cl)c3)CC2)sc1C(=O)N(C)C	none
CCCCN(CCCC)c1ccc(C(=O)c2ccccc2C(=O)O)c(O)c1	MrgX1 agonist 42
O=C(O)CCC(=O)NNC(=O)c1ccc(Br)cc1	MrgX1 antagonist -9.3
O=C(/C(N=Nc1cccc(C(F)(F)F)c1)=C(/O)c1cccs1)C(F)(F)F	RGS4 act -9.2
CCCn1c(SCC(=O)c2cc(OC)ccc2OC)nnc1C(C)C	none
Cc1nc2ccc(Br)cc2c(=O)n1Cc1cccs1	none
CCN1/C(=C/c2cccc[n+]2C)Sc2ccc(OC)cc21	RGS4 act -7.52, MrgX1 antagonist -6.05
CN(C)CCOC1c2ccccc2CSc2ccccc21 (stereo unspecified)	RGS4 act -8.9
O=C(CCS(=O)(=O)Cc1ccc(Cl)cc1)NCCCN1CCN(c2ccccc2F)CC1	RGS4 act -10.4
CNC(=O)c1cc2cc(OC)ccc2n1CCN(Cc1ccccc1)Cc1ccccc1	MrgX1 antagonist -7.79
O=C1/C(=C/c2ccc([N+](=O)[O-])cc2)CCc2ccccc21	none
Cc1nnc2sc(SCc3ccc(Cl)cc3)nn2c1=O	MrgX1 antagonist -6.62
Cc1sc(NC(=O)CSC2=NCCS2)nc1-c1ccccc1	none
COc1ccc2c(=O)c3ccccc3oc2c1	none
N#Cc1c(NC(=O)c2ccc(Cn3cc(Br)cn3)o2)sc2c1CCCCC2	none
CC(=O)c1sc(NC(=O)c2ccc(Cn3cc(Br)cn3)o2)nc1C	MrgX1 allo act 6.5
COc1ccc(OCC(=O)Nc2cc3c(cc2C(=O)O)OCCCO3)cc1	none
CC(=O)Nc1ccc(OCCOc2ccc(/C=C3/C(=N)N4C=CSC4=NC3=O)cc2)cc1	MrgX1 agonist 29.9
COc1ccc(C(=O)c2ccc(OC)c(OC)c2)cc1	MrgX1 antagonist -5.01
COc1ccc(-c2csc3ncnc(NCCCO)c23)cc1	MrgX1 agonist 32.6
COc1ccc(/C=C/C(=O)OCC(=O)c2ccc3c(c2)NC(=O)CO3)c(OC)c1	none
Cc1nc(N2CCOCC2)c2c(C)c(C(=O)Nc3ccc(F)cc3Cl)sc2n1	none
CCOc1ccc(NC(=O)CC2C(=O)NCCN2C(=O)Nc2ccccc2)cc1 (stereo unspecified)	none
COc1ccc(OC)c(/C=C2\Oc3cc(OCC(=O)N4CC(O)C[C@H]4C(=O)O)ccc3C2=O)c1 (stereo partly specified)	MrgX1 allo act 14
Cc1ccccc1C(OCC(O)CN1CCN(CCO)CC1)c1ccccc1 (stereo unspecified)	none
Cc1nn(-c2ccc(Cl)nn2)c(=O)c2ccccc12	MrgX1 allo act 14
COc1cc(C=O)ccc1OCC(=O)Nc1ccc2c(c1)OCO2	none
Cc1ccc2[nH]c3c(=O)n(CC(=O)NCCCN4CCN(c5ccc(F)cc5)CC4)ncc3c2c1	none
CCc1ccc(CN2CCC(Oc3ccc(C(=O)N4CCCCC4)cc3)CC2)cc1	RGS4 act -7.18
COc1ccc(CC(=O)N2CCN(c3ccccc3OC)CC2)cc1OC	none
CCC(O)(CCN1CCCCC1)c1ccccc1 (stereo unspecified)	RGS4 act -7
CC(C)c1ccccc1OCCCCN1CCCCC1	none
COc1ccc(C(C(=O)NC2CCCC2)N(C(=O)c2snc(C(N)=O)c2N)c2cccc(O)c2)cc1 (stereo unspecified)	MrgX1 allo act 6.5
O=C(O)C(c1ccccc1)N1C(=O)/C(=C/c2cccs2)SC1=S (stereo unspecified)	none
Cc1ccc(Oc2ncccc2/C=N/OCc2ccc(Cl)cc2Cl)cc1	MrgX1 allo act 7.3
O=[N+]([O-])c1cccnc1S(=O)(=O)c1ccccc1	none
CCCNC(=O)Cn1c(=O)/c(=C\c2ccc(-c3ccc([N+](=O)[O-])cc3)o2)s/c1=C\C(=O)C(C)(C)C	MrgX1 antagonist -9.51
Nn1c(SCc2cccc3ccccc23)nnc1-c1ccco1	none
Cc1ccccc1S(=O)(=O)Cc1ccc(C(=O)NC(C)c2ccc3c(c2)OCCO3)o1 (stereo unspecified)	none
CN(C)C(=O)C(NC(=O)c1ccccc1)=C(Cl)Cl	none
COc1cccc(N2CCN(S(=O)(=O)c3ccc4c(c3)NC(=O)C(C)C(=O)N4)CC2)c1 (stereo unspecified)	none
NC[C@H](O)c1ccc(O)c(O)c1	MrgX1 agonist 38.7 (no result: RGS4 act, RGS4 inh)
CN(C)c1ccc(/C=C2\C(=N)N3N=C(CC(=O)N4CCCCC4)SC3=NC2=O)cc1	MrgX1 agonist 54.9
CCc1ccc2c(CN3CCc4ccccc43)cc(=O)oc2c1	MrgX1 agonist 38
O=C1CSC(c2ccccc2Br)N1c1ccc(Cl)cn1 (stereo unspecified)	RGS4 act -7
COc1cc(/C=C2/C(=O)NN(c3ccc(Cl)c(Cl)c3)C2=O)cc([N+](=O)[O-])c1O	none
C#CCN1C(=O)S/C(=C\c2ccc(-c3ccc(C(=O)O)cc3C)o2)C1=O	MrgX1 allo act 8.1
Cc1ccccc1-n1nc(C(=O)c2cccs2)cc(-c2nc3ccccc3[nH]2)c1=N	none
CC1(c2ccc(OC(F)F)cc2)NC(=O)N(CC(=O)Nc2ccccc2)C1=O (stereo unspecified)	MrgX1 agonist 29
Oc1ccccc1C1=Nc2nc3ccccc3n2C(c2ccccc2)C1 (stereo unspecified)	MrgX1 allo act 17
Cc1ccccc1OCC(=O)NNC(=O)C1CCN(c2ncnc3sc(C)c(C)c23)CC1	none
Cc1ccc(/C=N/NC(=O)Cc2cccn2C)cc1	MrgX1 allo act 6.66
Cc1cc(NC(=O)Cc2c(F)cccc2Cl)no1	none
O=c1c2ccccc2nnn1CSc1nnc(-c2cccc(S(=O)(=O)N3CCCCC3)c2)o1	RGS4 act -7.9
O=C(Nc1ccc(Cl)c(C(F)(F)F)c1)[C@@H]1CC=C[C@@H]2CCN(Cc3ccccc3)C(=O)[C@@H]21	MrgX1 allo act 7.2
C(=Nc1cccc2c(N=Cc3ccco3)cccc12)c1ccco1	MrgX1 agonist 39
CN(Cc1ccccc1)C(=O)CN(c1ccc(F)cc1)S(=O)(=O)c1ccc2c(c1)OCCO2	none
COc1ccc(NC(=O)CCNC(=O)Cn2ccc3ccccc3c2=O)cc1Cl	none
O=C(O)CC1SC(N/N=C/c2ccc(Br)cc2)NC1=O (stereo unspecified)	MrgX1 antagonist -5.7
